Measurements taken from ChEMBL document CHEMBL4049394, “Desing and synthesis of potent anti-Trypanosoma cruzi agents new thiazoles derivatives which induce apoptotic parasite death” (Eur J Med Chem, 2017).

What was measured:
[1] = Cytotoxicity against mouse J774A.1 cells after 24 to 72 hrs by MTT assay; assay type: cell-based, J774.A1; conditions: read-out: MNCC
Summary of the method: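 J774A.1 macrophages in DMEM with 10% heat-inactivated FBS at 37 °C, 5% CO2. Seeded at 1×10^5 cells/well, 24 h preincubation, then compounds at 1–100 µg/mL for 72 h (table footnote: viability at 24 h). MTT 2 h, formazan dissolved in DMSO, absorbance read at 570 nm. Highest non-cytotoxic concentration reported.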

Trypanosoma cruzi [2] = experiment: Potency index, ratio of benznidazole CC50 to compound CC50 for bloodstream trypomastigote stage of Trypanosoma cruzi Y infected in monkey LLC-MK2 cells; assay type: functional
Trypanosoma cruzi [3] = experiment: Antitrypanosomal activity against bloodstream trypomastigote stage of Trypanosoma cruzi Y infected in monkey LLC-MK2 cells measured after 24 hrs by neubauer chamber method; assay type: functional; conditions: LLC-MK2, in Primates
Summary of the method: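 Y strain trypomastigotes taken from LLC-MK2 culture supernatant and held in RPMI-1640 with 10% FBS. Seeded at 4×10^5 cells/well and treated in triplicate for 24 h at 37 °C, 5% CO2. Motile parasites counted in a Neubauer chamber against untreated wells. IC50 by nonlinear regression from at least seven concentrations. Experiment repeated; SD < 10% of mean required.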

Trypanosoma cruzi [4] = experiment: Antitrypanosomal activity against Trypanosoma cruzi Dm28c epimastigotes measured after 4 to 5 days by neubauer chamber method; assay type: functional
Summary of the method: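 Dm28c epimastigotes in LIT with 10% FBS, 1% hemin and gentamycin at 27 °C. Seeded at 10^6 cells/well and treated in triplicate for 4 days (table footnote: 5 days). Parasites counted in a Neubauer chamber against untreated wells as 100%. IC50 by nonlinear regression from at least five concentrations. Experiment repeated; only values with SD < 10% of mean kept.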

[5] = Selectivity index, ratio of highest non-cytotoxic concentration for mouse J774A.1 cells to CC50 for bloodstream trypomastigote stage of Trypanosoma cruzi Y infected in monkey LLC-MK2 cells; assay type: toxicity, cell-based; conditions: read-out: Selectivity Index
Summary of the method: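 Selectivity index is the highest non-cytotoxic concentration in J774A.1 macrophages divided by the 50% value against Y strain trypomastigotes measured after 24 h.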

[6] = target: Cruzipain (Trypanosoma cruzi) (UniProt P25779); experiment: Inhibition of Trypanosoma cruzi cruzain at 50 uM using Z-phe-Arg-aminomethylcoumarin as substrate pretreated for 10 mins measured for 5 mins by fluorometric method relative to control
Sequence of Cruzipain (Trypanosoma cruzi) (P25779 123-467 limits assumed): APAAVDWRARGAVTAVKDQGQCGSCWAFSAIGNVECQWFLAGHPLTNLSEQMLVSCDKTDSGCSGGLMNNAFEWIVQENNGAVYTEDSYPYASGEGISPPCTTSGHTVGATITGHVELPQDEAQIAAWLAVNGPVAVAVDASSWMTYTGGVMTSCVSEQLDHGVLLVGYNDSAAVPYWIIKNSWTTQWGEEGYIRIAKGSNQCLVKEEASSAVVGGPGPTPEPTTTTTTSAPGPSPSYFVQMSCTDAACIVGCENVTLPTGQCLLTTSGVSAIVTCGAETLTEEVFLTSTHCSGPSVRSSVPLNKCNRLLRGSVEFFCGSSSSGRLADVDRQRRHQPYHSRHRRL
Summary of the method: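 Cruzain at 0.5 nM in 0.1 M sodium acetate pH 5.5 with 0.1 mM β-mercaptoethanol and 0.01% Triton X-100. Compound screened at 50 µM after a 10-min preincubation with enzyme, then 2.5 µM Z-FR-AMC added. AMC fluorescence (ex 340/em 440 nm) followed for 5 min. Activity taken from initial rates relative to a DMSO control. Two independent experiments, each in triplicate.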

Trypanosoma cruzi [7] = experiment: Potency index, ratio of benznidazole CC50 to compound CC50 for Trypanosoma cruzi Dm28c epimastigotes; assay type: functional
Trypanosoma cruzi [8] = experiment: Induction of apoptosis in bloodstream trypomastigote stage of Trypanosoma cruzi Y infected in monkey LLC-MK2 cells assessed as early apoptotic cells at 3.2 uM measured after 24 hrs by Annexin-V-FITC/propidium iodide staining based flow cytometric method (reference value: 0.31%); assay type: functional
Trypanosoma cruzi [9] = experiment: Induction of apoptosis in bloodstream trypomastigote stage of Trypanosoma cruzi Y infected in monkey LLC-MK2 cells assessed as early apoptotic cells at 1.6 uM measured after 24 hrs by Annexin-V-FITC/propidium iodide staining based flow cytometric method (reference value: 0.31%); assay type: functional
Trypanosoma cruzi [10] = experiment: Induction of apoptosis in bloodstream trypomastigote stage of Trypanosoma cruzi Y infected in monkey LLC-MK2 cells assessed as necrotic cells at 3.2 uM measured after 24 hrs by Annexin-V-FITC/propidium iodide staining based flow cytometric method (reference value: 0.014%); assay type: functional
Trypanosoma cruzi [11] = experiment: Induction of apoptosis in bloodstream trypomastigote stage of Trypanosoma cruzi Y infected in monkey LLC-MK2 cells assessed as late apoptotic cells at 3.2 uM measured after 24 hrs by Annexin-V-FITC/propidium iodide staining based flow cytometric method (reference value: 0.27%); assay type: functional
Trypanosoma cruzi [12] = experiment: Induction of apoptosis in bloodstream trypomastigote stage of Trypanosoma cruzi Y infected in monkey LLC-MK2 cells assessed as necrotic cells at 1.6 uM measured after 24 hrs by Annexin-V-FITC/propidium iodide staining based flow cytometric method (reference value: 0.014%); assay type: functional
Trypanosoma cruzi [13] = experiment: Induction of apoptosis in bloodstream trypomastigote stage of Trypanosoma cruzi Y infected in monkey LLC-MK2 cells assessed as late apoptotic cells at 1.6 uM measured after 24 hrs by Annexin-V-FITC/propidium iodide staining based flow cytometric method (reference value: 0.27%); assay type: functional
Trypanosoma cruzi [14] = experiment: Induction of apoptosis in bloodstream trypomastigote stage of Trypanosoma cruzi Y infected in monkey LLC-MK2 cells assessed as necrotic cells at 25 uM measured after 24 hrs by Annexin-V-FITC/propidium iodide staining based flow cytometric method (reference value: 0.014%); assay type: functional
Trypanosoma cruzi [15] = experiment: Induction of apoptosis in bloodstream trypomastigote stage of Trypanosoma cruzi Y infected in monkey LLC-MK2 cells assessed as necrotic cells at 5 uM measured after 24 hrs by Annexin-V-FITC/propidium iodide staining based flow cytometric method (reference value: 0.014%); assay type: functional
Trypanosoma cruzi [16] = experiment: Induction of apoptosis in bloodstream trypomastigote stage of Trypanosoma cruzi Y infected in monkey LLC-MK2 cells assessed as necrotic cells at 4.4 uM measured after 24 hrs by Annexin-V-FITC/propidium iodide staining based flow cytometric method (reference value: 0.014%); assay type: functional
Trypanosoma cruzi [17] = experiment: Induction of apoptosis in bloodstream trypomastigote stage of Trypanosoma cruzi Y infected in monkey LLC-MK2 cells assessed as late apoptotic cells at 2.2 uM measured after 24 hrs by Annexin-V-FITC/propidium iodide staining based flow cytometric method (reference value: 0.27%); assay type: functional
Trypanosoma cruzi [18] = experiment: Induction of apoptosis in bloodstream trypomastigote stage of Trypanosoma cruzi Y infected in monkey LLC-MK2 cells assessed as early apoptotic cells at 4.4 uM measured after 24 hrs by Annexin-V-FITC/propidium iodide staining based flow cytometric method (reference value: 0.31%); assay type: functional
Trypanosoma cruzi [19] = experiment: Induction of apoptosis in bloodstream trypomastigote stage of Trypanosoma cruzi Y infected in monkey LLC-MK2 cells assessed as necrotic cells at 2.2 uM measured after 24 hrs by Annexin-V-FITC/propidium iodide staining based flow cytometric method (reference value: 0.014%); assay type: functional
Trypanosoma cruzi [20] = experiment: Induction of apoptosis in bloodstream trypomastigote stage of Trypanosoma cruzi Y infected in monkey LLC-MK2 cells assessed as late apoptotic cells at 4.4 uM measured after 24 hrs by Annexin-V-FITC/propidium iodide staining based flow cytometric method (reference value: 0.27%); assay type: functional
Trypanosoma cruzi [21] = experiment: Induction of apoptosis in bloodstream trypomastigote stage of Trypanosoma cruzi Y infected in monkey LLC-MK2 cells assessed as early apoptotic cells at 2.2 uM measured after 24 hrs by Annexin-V-FITC/propidium iodide staining based flow cytometric method (reference value: 0.31%); assay type: functional

Structure (SMILES)	MNTC [1] [µM]	CC50 (Trypanosoma cruzi [3]) [µM]	CC50 (Trypanosoma cruzi [4]) [µM]	selectivity ratio [5]	also measured
C/C(=N\N=c1/scc(-c2cccc([N+](=O)[O-])c2)n1C)c1ccccn1	82	2.4	7.8	34	Ratio (Trypanosoma cruzi [2]): 3
C/C(=N\N=c1/scc(-c2ccccc2)n1C)c1ccccn1	4	4	56	1	inhibition [6]: 70%
CNC(=S)N/N=C(\C)c1ccccn1	22	8.8	–	2.5	–
C/C(=N\N=c1/scc(-c2ccc(-c3ccccc3)cc2)n1-c1ccccc1)c1ccccn1	7	2	47.3	4	–
C/C(=N\N=c1/scc(-c2ccccc2)n1-c1ccccc1)c1ccccn1	51	6.3	93.4	8	–
C/C(=N\N=c1/scc(-c2ccc3ccccc3c2)n1C)c1ccccn1	30	3	8.2	10	–
C/C(=N\N=c1/scc(-c2ccc(Cl)c(Cl)c2)n1-c1ccccc1)c1ccccn1	8	1.9	13.9	4	–
C/C(=N\N=c1/scc(-c2ccc3ccccc3c2)n1-c1ccccc1)c1ccccn1	51	6.1	1.9	8	–
C/C(=N\N=c1/scc(-c2cccc([N+](=O)[O-])c2)n1-c1ccccc1)c1ccccn1	10	1.9	11	5	–
C/C(=N\N=c1/scc(-c2ccc(Cl)cc2)n1-c1ccccc1)c1ccccn1	13	2	9.1	7	–
C/C(=N\N=c1/sc(C)c(-c2ccc(Br)cc2)n1-c1ccccc1)c1ccccn1	30	3.1	17.1	10	–
C/C(=N\N=c1/scc(-c2ccc(Br)cc2)n1-c1ccccc1)c1ccccn1	10	1.8	6.3	6	–
C/C(=N\N=c1/scc(-c2ccc(F)cc2)n1-c1ccccc1)c1ccccn1	35	3.9	3.1	9	inhibition [6]: 58%
C/C(=N\N=c1/scc(-c2ccc(Cl)c(Cl)c2)n1C)c1ccccn1	11	2.3	6.9	5	Ratio (Trypanosoma cruzi [2]): 3; Ratio (Trypanosoma cruzi [7]): 7
C/C(=N\N=c1/scc(-c2ccc(Cl)cc2Cl)n1-c1ccccc1)c1ccccn1	81	1.6	2.7	50 to 51	Activity (Trypanosoma cruzi [8]): 39.4%; Activity (Trypanosoma cruzi [9]): 39.5%; Ratio (Trypanosoma cruzi [2]): 4 - 5; Ratio (Trypanosoma cruzi [7]): 18; Activity (Trypanosoma cruzi [10]): 3.2%; Activity (Trypanosoma cruzi [11]): 4.3%; Activity (Trypanosoma cruzi [12]): 2.9%; Activity (Trypanosoma cruzi [13]): 4%
C/C(=N\N=c1/scc(-c2ccc([N+](=O)[O-])cc2)n1-c1ccccc1)c1ccccn1	23	3.1	87.4	7	–
C/C(=N\N=c1/scc(-c2ccc([N+](=O)[O-])cc2)n1C)c1ccccn1	36	7	13.7	5	–
O=C(Cn1ccnc1[N+](=O)[O-])NCc1ccccc1 [BENZNIDAZOLE]	44.7	6.2	48.8	7.2	Activity (Trypanosoma cruzi [14]): 56.4%; Activity (Trypanosoma cruzi [15]): 4.2%
C/C(=N\N=c1/scc(-c2ccc(F)cc2)n1C)c1ccccn1	12	5.6	8.5	2	–
COc1ccc(-c2cs/c(=N\N=C(/C)c3ccccn3)n2C)cc1	20	4.6	4.5	4	–
C/C(=N\N=c1/scc(-c2ccc(Br)cc2)n1C)c1ccccn1	33	2.2	3.2	15	Activity (Trypanosoma cruzi [16]): 3.15%; Activity (Trypanosoma cruzi [17]): 4%; Ratio (Trypanosoma cruzi [7]): 15; Activity (Trypanosoma cruzi [18]): 35%; Activity (Trypanosoma cruzi [19]): 3%; Activity (Trypanosoma cruzi [20]): 4.7%; Activity (Trypanosoma cruzi [21]): 38%
C/C(=N\N=c1/sc(C)c(-c2ccccc2)n1C)c1ccccn1	97	2.7	6.2	36	inhibition [6]: 73%
C/C(=N\N=c1/scc(-c2ccc(Cl)cc2)n1C)c1ccccn1	20	4.5	–	4	–
C/C(=N\N=c1/scc(-c2ccc(-c3ccccc3)cc2)n1C)c1ccccn1	6	2.2	66.6	3	–
C/C(=N\N=c1/sc(C)c(-c2ccccc2)n1-c1ccccc1)c1ccccn1	43	2.3	15.5	19	–
C/C(=N\N=c1/scc(-c2ccc(Cl)cc2Cl)n1C)c1ccccn1	14	13	31.6	1	–
C/C(=N\N=c1/sc(C)c(-c2ccc(Br)cc2)n1C)c1ccccn1	68	3.4	2.9	20	–
